Results published in publication PMC9710334 (BMJ Open Gastroenterology, 2022).
“Also recorded” adds a separate entry of the source.

Experiments:
[1] = tested on: patients with advanced primary biliary cholangitis; experiment: Phase 1 trial: adverse events graded by CTCAE v4.0, safety and tolerability; type: in vivo, human
How it was run: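 Seven advanced PBC patients (stage III or higher) received OP-724 iv at 280 (n=6) or 380 (n=1) mg/m2 over 4 hours, twice weekly for 12 cycles, after a single dose given 7 days before cycle 1. AEs and laboratory results were recorded throughout and graded by CTCAE v4.0. The primary endpoint was SAEs where drug causality could not be excluded.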

CBP/β-catenin = conditions: cited from earlier work
[2] = tested on: cholestatic liver fibrosis models; conditions: cited from earlier work
[3] = tested on: liver fibrosis in patients with advanced PBC; experiment: Paired liver biopsy histology; type: in vivo, human
How it was run: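 Paired liver biopsies were taken at screening (baseline) and within 2 weeks of the final dose of the 12-cycle iv regimen (280 or 380 mg/m2/4 hours, twice weekly). Sections were stained with Masson's trichrome, H&E and Sirius red. Three independent central pathologists scored the slides blinded, using Knodell and Ishak modified HAI for grade and fibrosis stage. Analysis was descriptive.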

liver fibrosis models = conditions: cited from earlier work
[4] = patient P101-02, 12 weeks, baseline 2
[5] = patient P101-04, 12 weeks, baseline 1
[6] = patient P101-07, 12 weeks, baseline 2
[7] = patient P101-07, 12 weeks, baseline 3
[8] = patient P101-08, 12 weeks, baseline 3

## C[C@H]1[C@H]2N(C(=O)CN(C)N2C(=O)NCc2ccccc2)[C@@H](Cc2ccc(OP(=O)(O)O)cc2)C(=O)N1Cc1cccc2cccnc12 [OP-724]
[1]; 380 mg/m^2/4 hours (n=1)
  Infusion site extravasation, Grade 2, patients n (%): 0
  Infusion site extravasation, Grades 3–5, patients n (%): 0
  Nasopharyngitis, Grade 2, patients n (%): 0
  Nasopharyngitis, Grades 3–5, patients n (%): 0
  Nausea, Grade 1, patients n (%): 0
  Nausea, Grade 2, patients n (%): 0
  Nausea, Grades 3–5, patients n (%): 0
  Open angle glaucoma, Grade 1, patients n (%): 0
  Open angle glaucoma, Grade 2, patients n (%): 0
  Open angle glaucoma, Grades 3–5, patients n (%): 0
  Renal impairment, Grade 1, patients n (%): 0
  Renal impairment, Grade 2, patients n (%): 0
  Renal impairment, Grades 3–5, patients n (%): 0
  Tooth fracture, Grade 1, patients n (%): 0
  Tooth fracture, Grade 2, patients n (%): 0
  Tooth fracture, Grades 3–5, patients n (%): 0
  Vomiting, Grade 1, patients n (%): 0
  Vomiting, Grade 2, patients n (%): 0
  Vomiting, Grades 3–5, patients n (%): 0
[1]; all patients (0/7), 280 or 380 mg/m^2/4 hours iv two times weekly, 12 weeks
  incidence of SAEs (primary endpoint): 0%
[1]; all patients (3/7)
  patients who developed general/systemic disorder and administration site status: 42.9%
  patients who developed hepatobiliary system disorder: 42.9%
[1]; all patients (4/7)
  patients who developed gastrointestinal disorder: 57.1%
[1]; all patients (6/7)
  occurrence rate of side effects: 85.7%
[1]; all patients (7/7)
  occurrence rate of AEs: 100%
[1]; all seven patients
  abdominal discomfort (most common AEs): 29%
  abnormal hepatic function (most common AEs): 43%
[1]; iv infusion two times weekly for 12 weeks, patients with advanced PBC
  recommended dosage: 280 mg/m^2/4 hours
[1]; managed with standard-of-care antiemetics
  emetogenicity: mildly or moderately emetogenic
[1]; one patient in the 380 mg/m^2/4 hours cohort
  grade of drug-induced liver injury leading to withdrawal: grade 2
[1]; seven patients, 280 or 380 mg/m^2/4 hours iv two times weekly, 12 weeks
  serious adverse events (in words): did not occur; also recorded: no SAE was observed
[1]; seven patients, administration period
  deaths related to drug administration: no deaths related to drug administration were observed
[1]; this study
  fragility fractures: no fragility fractures were recorded
CBP/β-catenin
  inhibition of the interaction between CBP and β-catenin: selectively inhibits
[2]
  antifibrotic effect: exerts an antifibrotic effect
[3]; paired biopsies, baseline vs 12 weeks, 2/5 patients
  patients with a decrease in the fibrosis stage by 1 or more: 40%
[3]; paired biopsies, baseline vs 12 weeks, 3/5 patients
  patients with a decrease (improvement) in the mHAI score: 60%
[3]; paired biopsies, baseline vs 12 weeks, three of five patients
  patients with a decrease in the CPA: 60%
[3]; patient P101-01, 12 weeks, baseline 0
  Modified HAI score: Confluent necrosis: 0
[3]; patient P101-01, 12 weeks, baseline 1
  Modified HAI score: Lobular inflammation: 1
[3]; patient P101-01, 12 weeks, baseline 2
  Modified HAI score: Interface hepatitis: 2
[3]; patient P101-01, 12 weeks, baseline 3
  Modified HAI score: Portal inflammation: 3
[3]; patient P101-01, 12 weeks, baseline 4
  Modified HAI score: Stage: 3
[3]; patient P101-01, 12 weeks, baseline 6
  Modified HAI score: HAI score: 6
[3]; patient P101-01, 12 weeks, baseline 7.8010627
  Collagen proportional area, Sirius red positive area: 2.739%
[3]; patient P101-02, 12 weeks, baseline 0
  Modified HAI score: Confluent necrosis: 0
[3]; [4]
  Modified HAI score: Interface hepatitis: 1
  Modified HAI score: Lobular inflammation: 1
  Modified HAI score: Portal inflammation: 1
[3]; patient P101-02, 12 weeks, baseline 4.9477138
  Collagen proportional area, Sirius red positive area: 3.714%
[3]; patient P101-02, 12 weeks, baseline 5
  Modified HAI score: Stage: 5
[3]; patient P101-02, 12 weeks, baseline 6
  Modified HAI score: HAI score: 3
[3]; patient P101-04, 12 weeks, baseline 0
  Modified HAI score: Confluent necrosis: 1
[3]; [5]
  Modified HAI score: Lobular inflammation: 2
  Modified HAI score: Portal inflammation: 3
[3]; patient P101-04, 12 weeks, baseline 2
  Modified HAI score: Interface hepatitis: 3
[3]; patient P101-04, 12 weeks, baseline 3
  Modified HAI score: Stage: 5
[3]; patient P101-04, 12 weeks, baseline 4
  Modified HAI score: HAI score: 9
[3]; patient P101-04, 12 weeks, baseline 6.8891091
  Collagen proportional area, Sirius red positive area: 7.584%
[3]; [6]
  Modified HAI score: Confluent necrosis: 0
  Modified HAI score: Interface hepatitis: 2
[3]; [7]
  Modified HAI score: Lobular inflammation: 2
  Modified HAI score: Portal inflammation: 2
  Modified HAI score: Stage: 3
[3]; patient P101-07, 12 weeks, baseline 3.8731926
  Collagen proportional area, Sirius red positive area: 3.646%
[3]; patient P101-07, 12 weeks, baseline 10
  Modified HAI score: HAI score: 6
[3]; [8]
  Modified HAI score: Confluent necrosis: 0
  Modified HAI score: Lobular inflammation: 3
  Modified HAI score: Portal inflammation: 2
[3]; patient P101-08, 12 weeks, baseline 4
  Modified HAI score: Interface hepatitis: 1
[3]; patient P101-08, 12 weeks, baseline 5
  Modified HAI score: Stage: 2
[3]; patient P101-08, 12 weeks, baseline 7.7587483
  Collagen proportional area, Sirius red positive area: 3.484%
[3]; patient P101-08, 12 weeks, baseline 13
  Modified HAI score: HAI score: 6
[3]; patients P101-01 and P101-08, after OP-724 administration
  septal thickness in liver parenchyma, Masson's trichrome staining: reduction in septal thickness
Liver fibrosis models
  antifibrotic effect: exerts antifibrotic effects
